Data: ChEMBL document CHEMBL3098034, “Synthesis and biological evaluation of α-hydroxyalkylphosphonates as new antimicrobial agents” (Bioorg Med Chem Lett, 2014)
Values after ≈ are worked out from the molar mass of the structure shown. Active and inactive are the calls of the source. The rule behind the calls is not given here.

How the values were obtained:
Assay type in all cases: functional
Bacillus cereus [1] = test: Antibacterial activity against Bacillus cereus ATCC 11778 after 24 hrs by broth microdilution method; settings: ATCC 11778, 24 h
Summary of the method: (§1)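 MIC (lowest concentration preventing growth) determined per CLSI specifications, with fosfomycin, ceftriaxone, ciprofloxacin and chloramphenicol run as reference drugs; S. aureus ATCC 29213 used as quality-control strain.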

[2] = tested on: Acinetobacter haemolyticus; test: Bactericidal activity against vancomycin-resistant Acinetobacter haemolyticus BW62 after 24 hrs by CFU counting assay; settings: BW62, 24 h
Summary of the method: (§2)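 MBC (lowest concentration killing the pathogen) determined per CLSI specifications, with fosfomycin, ceftriaxone, ciprofloxacin and chloramphenicol run as reference drugs; S. aureus ATCC 29213 used as quality-control strain.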

[3] = tested on: Stenotrophomonas maltophilia; test: Antibacterial activity against multidrug-resistant Stenotrophomonas maltophilia D457R after 24 hrs by broth microdilution method; summary of the method: as §1
Staphylococcus aureus [4] = test: Bactericidal activity against Staphylococcus aureus ATCC 29213 after 24 hrs by CFU counting assay; settings: ATCC 29213, 24 h; summary of the method: as §2
Staphylococcus aureus [5] = test: Bactericidal activity against methicillin-resistant Staphylococcus aureus BW61 after 24 hrs by CFU counting assay; settings: BW61, 24 h; summary of the method: as §2
Escherichia coli [6] = test: Antibacterial activity against multidrug-resistant Escherichia coli BW54 at 10 ug by disc diffusion method; settings: for zone of inhibition at 10 µg/disc: read-out: IZ
Escherichia coli [7] = test: Bactericidal activity against multidrug-resistant Escherichia coli BW54 after 24 hrs by CFU counting assay; settings: BW54, 24 h; summary of the method: as §2
[8] = tested on: Acinetobacter haemolyticus; test: Antibacterial activity against vancomycin-resistant Acinetobacter haemolyticus BW62 after 24 hrs by broth microdilution method; settings: BW62, 24 h; summary of the method: as §1
[9] = tested on: Stenotrophomonas maltophilia; test: Antibacterial activity against multidrug-resistant Stenotrophomonas maltophilia D457R at 10 ug by disc diffusion method; settings: for zone of inhibition at 10 µg/disc: read-out: IZ
Escherichia coli [10] = test: Bactericidal activity against ESBL-producing Escherichia coli BW55 after 24 hrs by CFU counting assay; settings: BW55, 24 h; summary of the method: as §2
[11] = tested on: Acinetobacter haemolyticus; test: Antibacterial activity against vancomycin-resistant Acinetobacter haemolyticus BW62 at 10 ug by disc diffusion method; settings: for zone of inhibition at 10 µg/disc: read-out: IZ
Bacillus cereus [12] = test: Bactericidal activity against Bacillus cereus ATCC 11778 after 24 hrs by CFU counting assay; settings: ATCC 11778, 24 h; summary of the method: as §2
Staphylococcus aureus [13] = test: Antibacterial activity against Staphylococcus aureus ATCC 29213 after 24 hrs by broth microdilution method; settings: ATCC 29213, 24 h; summary of the method: as §1
Escherichia coli [14] = test: Antibacterial activity against ESBL-producing Escherichia coli BW55 after 24 hrs by broth microdilution method; settings: BW55, 24 h; summary of the method: as §1
Pseudomonas aeruginosa [15] = test: Bactericidal activity against multidrug-resistant Pseudomonas aeruginosa PAO1 after 24 hrs by CFU counting assay; settings: PAO1, 24 h; summary of the method: as §2
Pseudomonas aeruginosa [16] = test: Antibacterial activity against multidrug-resistant Pseudomonas aeruginosa PAO1 after 24 hrs by broth microdilution method; settings: PAO1, 24 h; summary of the method: as §1
Staphylococcus aureus [17] = test: Antibacterial activity against methicillin-resistant Staphylococcus aureus BW61 after 24 hrs by broth microdilution method; settings: BW61, 24 h; summary of the method: as §1
Staphylococcus aureus [18] = test: Antibacterial activity against Staphylococcus aureus ATCC 29213 at 10 ug by disc diffusion method; settings: for zone of inhibition at 10 µg/disc: read-out: IZ
Pseudomonas aeruginosa [19] = test: Antibacterial activity against multidrug-resistant Pseudomonas aeruginosa PAO1 at 10 ug by disc diffusion method; settings: for zone of inhibition at 10 µg/disc: read-out: IZ
[20] = tested on: Stenotrophomonas maltophilia; test: Bactericidal activity against multidrug-resistant Stenotrophomonas maltophilia D457R after 24 hrs by CFU counting assay; summary of the method: as §2
Escherichia coli [21] = test: Antibacterial activity against multidrug-resistant Escherichia coli BW54 after 24 hrs by broth microdilution method; settings: BW54, 24 h; summary of the method: as §1
Bacillus cereus [22] = test: Antibacterial activity against Bacillus cereus ATCC 11778 at 10 ug by disc diffusion method; settings: for zone of inhibition at 10 µg/disc: read-out: IZ
Escherichia coli [23] = test: Antibacterial activity against ESBL-producing Escherichia coli BW55 at 10 ug by disc diffusion method; settings: for zone of inhibition at 10 µg/disc: read-out: IZ

Structure (SMILES) | MIC (Bacillus cereus [1]) [µg/mL] | MBC [2] [µg/mL] | MIC [3] [µg/mL] | MBC (Staphylococcus aureus [4]) [µg/mL] | MBC (Staphylococcus aureus [5]) [µg/mL] | Activity (Escherichia coli [6]) | MBC (Escherichia coli [7]) [µg/mL] | MIC [8] [µg/mL] | Activity [9] | MBC (Escherichia coli [10]) [µg/mL] | Activity [11] | MBC (Bacillus cereus [12]) [µg/mL] | MIC (Staphylococcus aureus [13]) [µg/mL] | MIC (Escherichia coli [14]) [µg/mL] | MBC (Pseudomonas aeruginosa [15]) [µg/mL] | MIC (Pseudomonas aeruginosa [16]) [µg/mL] | MIC (Staphylococcus aureus [17]) [µg/mL] | zone of inhibition at 10 µg/disc (Staphylococcus aureus [18]) [mm] | MBC [20] [µg/mL] | MIC (Escherichia coli [21]) [µg/mL] | other results
O=P(Oc1ccccc1)(Oc1ccccc1)[C@@]1(O)c2ccccc2C[C@@H]1Cl (mixture of isomers) | 128 | 256 | 128 | 256 | 256 | inactive | 256 | 128 | inactive | 256 | inactive | 256 | 256 | 128 | 256 | 128 | 256 | 5 | 256 | 128 | zone of inhibition at 10 µg/disc (Pseudomonas aeruginosa [19]): 9 mm; Activity (Bacillus cereus [22]): inactive; zone of inhibition at 10 µg/disc (Escherichia coli [23]): 8 mm
O=C(O)c1cn(C2CC2)c2cc(N3CCNCC3)c(F)cc2c1=O [CIPROFLOXACIN] | 4 (≈ 12.1 µM) | 4 (≈ 12.1 µM) | 4 (≈ 12.1 µM) | 4 (≈ 12.1 µM) | 4 (≈ 12.1 µM) | – | 4 (≈ 12.1 µM) | 4 (≈ 12.1 µM) | – | 1 (≈ 3.02 µM) | – | 4 (≈ 12.1 µM) | 4 (≈ 12.1 µM) | – | 4 (≈ 12.1 µM) | 4 (≈ 12.1 µM) | 4 (≈ 12.1 µM) | – | 256 (≈ 773 µM) | – | –
O=C(N[C@H](CO)[C@H](O)c1ccc([N+](=O)[O-])cc1)C(Cl)Cl [CHLORAMPHENICOL] | 0.5 (≈ 1.55 µM) | ≥ 256 | 128 (≈ 396 µM) | 64 (≈ 198 µM) | 128 (≈ 396 µM) | – | ≥ 256 | 128 (≈ 396 µM) | – | 128 (≈ 396 µM) | – | 64 (≈ 198 µM) | 8 (≈ 24.8 µM) | 8 (≈ 24.8 µM) | ≥ 256 | ≥ 256 | 16 (≈ 49.5 µM) | – | ≥ 256 | 128 (≈ 396 µM) | –
O=P(Oc1ccccc1)(Oc1ccccc1)[C@@]1(O)CCC[C@@H]1Cl (mixture of isomers) | 128 | 256 | 128 | ≥ 256 | ≥ 256 | inactive | 256 | 128 | inactive | 256 | inactive | 256 | 256 | 128 | 256 | 256 | 256 | 8 | 256 | 128 | Activity (Pseudomonas aeruginosa [19]): inactive; Activity (Bacillus cereus [22]): inactive; Activity (Escherichia coli [23]): inactive
CO/N=C(\C(=O)N[C@@H]1C(=O)N2C(C(=O)O)=C(CSc3nc(=O)c(O)nn3C)CS[C@H]12)c1csc(N)n1 [CEFTRIAXONE] | 32 (≈ 57.7 µM) | 4 (≈ 7.21 µM) | 64 (≈ 115 µM) | 4 (≈ 7.21 µM) | 4 (≈ 7.21 µM) | – | 0.5 (≈ 0.902 µM) | 4 (≈ 7.21 µM) | – | 64 (≈ 115 µM) | – | 64 (≈ 115 µM) | 4 (≈ 7.21 µM) | 32 (≈ 57.7 µM) | 128 (≈ 231 µM) | 128 (≈ 231 µM) | 4 (≈ 7.21 µM) | – | 128 (≈ 231 µM) | ≤ 0.5 | –
C[C@](O)(CCl)P(=O)(Oc1ccccc1)Oc1ccccc1 | 64 (≈ 196 µM) | ≥ 256 | 128 (≈ 392 µM) | ≥ 256 | 256 (≈ 784 µM) | – | ≥ 256 | 64 (≈ 196 µM) | inactive | 256 (≈ 784 µM) | – | 128 (≈ 392 µM) | 128 (≈ 392 µM) | 64 (≈ 196 µM) | 256 (≈ 784 µM) | 64 (≈ 196 µM) | 128 (≈ 392 µM) | 9 | ≥ 256 | 128 (≈ 392 µM) | zone of inhibition at 10 µg/disc (Escherichia coli [6]): 8 mm; zone of inhibition at 10 µg/disc [11]: 8 mm; zone of inhibition at 10 µg/disc (Pseudomonas aeruginosa [19]): 7 mm; zone of inhibition at 10 µg/disc (Bacillus cereus [22]): 12 mm; zone of inhibition at 10 µg/disc (Escherichia coli [23]): 7 mm
O=P(Oc1ccccc1)(Oc1ccccc1)[C@](O)(CCl)c1ccccc1 | 64 (≈ 165 µM) | 64 (≈ 165 µM) | 64 (≈ 165 µM) | 64 (≈ 165 µM) | 64 (≈ 165 µM) | – | 64 (≈ 165 µM) | 64 (≈ 165 µM) | – | 64 (≈ 165 µM) | – | 32 (≈ 82.3 µM) | 64 (≈ 165 µM) | 64 (≈ 165 µM) | 64 (≈ 165 µM) | 64 (≈ 165 µM) | 64 (≈ 165 µM) | – | 64 (≈ 165 µM) | 64 (≈ 165 µM) | zone of inhibition at 10 µg/disc (Escherichia coli [6]): 9 mm; zone of inhibition at 10 µg/disc [9]: 7 mm; zone of inhibition at 10 µg/disc [11]: 8 mm; Activity (Staphylococcus aureus [18]): inactive; zone of inhibition at 10 µg/disc (Pseudomonas aeruginosa [19]): 7 mm; zone of inhibition at 10 µg/disc (Bacillus cereus [22]): 7 mm; zone of inhibition at 10 µg/disc (Escherichia coli [23]): 10 mm
C[C@H](Cl)[C@](O)(c1ccccc1)P1(=O)OCC(C)(C)CO1 | – | – | – | – | – | inactive | – | – | – | – | inactive | – | – | – | – | – | – | – | – | – | zone of inhibition at 10 µg/disc [9]: 7 mm; Activity (Staphylococcus aureus [18]): inactive; Activity (Pseudomonas aeruginosa [19]): inactive; Activity (Bacillus cereus [22]): inactive; Activity (Escherichia coli [23]): inactive
